From PMC3580954 (Biopolymers, 2013) come the findings set out here.

Like-named read-outs stand apart in the source and are kept apart here. Residues, ends and D or L forms follow the SMILES beside them. No end group written: not given here. A value given as a limit tells only on which side of the number the result lay.

The target in assay [1] is T1, wt hPrRP receptor (Homo sapiens, UniProt P49683).
T1 sequence (P49683 1-370): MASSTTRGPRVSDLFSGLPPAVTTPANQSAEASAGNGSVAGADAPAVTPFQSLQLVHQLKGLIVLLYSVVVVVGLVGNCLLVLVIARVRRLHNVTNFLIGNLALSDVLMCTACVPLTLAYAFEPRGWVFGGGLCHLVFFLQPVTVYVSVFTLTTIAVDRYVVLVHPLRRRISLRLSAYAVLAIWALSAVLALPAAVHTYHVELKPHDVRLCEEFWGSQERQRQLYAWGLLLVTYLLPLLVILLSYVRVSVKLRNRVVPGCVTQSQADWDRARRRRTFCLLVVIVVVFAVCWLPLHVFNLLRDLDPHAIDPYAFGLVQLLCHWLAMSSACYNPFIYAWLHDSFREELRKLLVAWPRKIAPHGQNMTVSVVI
As to the kind of experiment: Signal transduction. The format is cell-based. The settings on record: SD. Summed up:
(§1)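 COS-7 cells were transiently transfected with 0.4 µg plasmid of human PrRP receptor or its site-directed mutant, C-terminally fused to EYFP. One day after transfection and 16 h before stimulation, cells were labelled with 2 µCi/mL [³H]myo-inositol. They were then stimulated with increasing peptide concentrations for 1 h at 37°C in DMEM with 10 mM LiCl, and lysed in 0.1 M NaOH. IP was separated by anion exchange and counted by scintillation. EC50 came from concentration-response curves; runs were in duplicate, repeated ≥2 times.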

For assay [2], the target named is T2, wt PrRP receptor (Homo sapiens, UniProt P49683).
T2 sequence (P49683 1-370): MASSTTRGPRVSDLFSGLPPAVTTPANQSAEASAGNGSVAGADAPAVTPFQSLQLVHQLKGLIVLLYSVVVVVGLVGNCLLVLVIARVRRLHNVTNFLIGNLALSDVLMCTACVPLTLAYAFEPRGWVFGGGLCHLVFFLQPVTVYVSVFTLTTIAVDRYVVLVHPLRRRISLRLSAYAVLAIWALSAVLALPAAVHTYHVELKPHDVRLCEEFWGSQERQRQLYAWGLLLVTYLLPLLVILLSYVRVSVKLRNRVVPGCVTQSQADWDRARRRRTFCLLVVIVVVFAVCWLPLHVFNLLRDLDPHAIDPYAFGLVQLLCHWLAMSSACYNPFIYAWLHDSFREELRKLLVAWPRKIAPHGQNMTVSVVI
Briefly: Radioligand displacement. In kind it is binding. In outline:
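COS-7 cells (1.5 × 10⁶ seeded) were transiently transfected at 60–70% confluency with 4 µg of EYFP-fused human PrRP receptor DNA. About 24 h later, competition binding was run on intact cells against 1 nM N[propionyl³H]hPrRP20. IC50 came from a one-site competition fit, with triplicates.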

For assay [3], the target named is T3, W^2.71A PrRP receptor (Homo sapiens, UniProt P49683, W127A).
T3 sequence (P49683 1-370 W127A): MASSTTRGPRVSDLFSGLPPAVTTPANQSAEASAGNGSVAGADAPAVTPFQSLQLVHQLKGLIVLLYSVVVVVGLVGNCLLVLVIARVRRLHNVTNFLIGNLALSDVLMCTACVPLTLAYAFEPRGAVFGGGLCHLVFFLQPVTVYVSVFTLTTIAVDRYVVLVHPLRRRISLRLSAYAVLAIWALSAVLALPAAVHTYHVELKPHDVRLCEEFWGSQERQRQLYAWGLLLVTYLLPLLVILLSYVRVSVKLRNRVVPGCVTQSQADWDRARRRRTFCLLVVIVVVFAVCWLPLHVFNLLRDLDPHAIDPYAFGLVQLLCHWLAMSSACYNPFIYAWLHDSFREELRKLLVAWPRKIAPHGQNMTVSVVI
Briefly: IP accumulation assay, W^2.71A receptor mutant. In kind it is cell-based. The settings on record: SD. Summed up: as §1

For assay [4], the target named is T4, Y^2.64A PrRP receptor (Homo sapiens, UniProt P49683, Y120A).
T4 sequence (P49683 1-370 Y120A): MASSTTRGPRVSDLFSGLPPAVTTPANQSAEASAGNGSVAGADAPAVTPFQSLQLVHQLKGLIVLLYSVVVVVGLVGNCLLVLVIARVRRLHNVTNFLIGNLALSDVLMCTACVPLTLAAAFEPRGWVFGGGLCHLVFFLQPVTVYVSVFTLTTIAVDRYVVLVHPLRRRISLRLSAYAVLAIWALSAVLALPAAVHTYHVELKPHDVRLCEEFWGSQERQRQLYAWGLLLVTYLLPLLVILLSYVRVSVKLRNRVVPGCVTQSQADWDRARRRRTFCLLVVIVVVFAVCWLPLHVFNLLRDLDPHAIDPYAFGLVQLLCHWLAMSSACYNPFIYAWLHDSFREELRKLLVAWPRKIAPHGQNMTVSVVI
As to the kind of experiment: IP accumulation assay, Y^2.64A receptor mutant. In kind it is cell-based. The settings on record: SD. Summed up: as §1

Assay [5] concerns the target T5, PrRP receptor (GPR10) (Homo sapiens, UniProt P49683).
T5 chain: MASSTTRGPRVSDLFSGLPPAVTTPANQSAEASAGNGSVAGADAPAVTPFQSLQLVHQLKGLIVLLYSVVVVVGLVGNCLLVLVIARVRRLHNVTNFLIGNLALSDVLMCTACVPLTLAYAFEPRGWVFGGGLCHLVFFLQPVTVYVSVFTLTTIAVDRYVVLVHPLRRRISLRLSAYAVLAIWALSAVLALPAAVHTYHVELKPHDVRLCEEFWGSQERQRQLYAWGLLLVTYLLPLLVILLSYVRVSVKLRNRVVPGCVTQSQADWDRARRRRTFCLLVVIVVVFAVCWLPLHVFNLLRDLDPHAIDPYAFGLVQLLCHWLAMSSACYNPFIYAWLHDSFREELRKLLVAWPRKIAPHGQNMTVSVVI
Briefly: radioligand displacement on transfected COS-7 cells. (In a radioligand displacement assay an active substance lowers the binding of a labelled ligand.)

The target in assay [6] is T5, PrRP receptor (GPR10). As to the kind of experiment: radioligand binding on transfected COS-7 cells.

On to `CC[C@H](C)[C@H](NC(=O)CNC(=O)[C@H](CCCNC(=N)N)NC(=O)[C@H](CO)NC(=O)[C@H](C)NC(=O)[C@H](Cc1ccc(O)cc1)NC(=O)[C@H](Cc1c[nH]c2ccccc12)NC(=O)[C@H](C)NC(=O)[C@@H]1CCCN1C(=O)[C@H](CC(N)=O)NC(=O)[C@@H](NC(=O)[C@H](CC(=O)O)NC(=O)[C@@H]1CCCN1C(=O)[C@@H](N)[C@@H](C)O)[C@@H](C)CC)C(=O)N[C@@H](CCCNC(=N)N)C(=O)N1CCC[C@H]1C(=O)N[C@H](C(=O)NCC(=O)N[C@@H](C)C(=O)N[C@@H](Cc1ccccc1)C(N)=O)C(C)C` [A^19PrRP20] (H-TPDINPAWYASRGIRPVGAF-NH2), for which a half-maximal effect in assay [1] (EC50) was put at 1200 ± 231 nM. Further, the IC50 (in general, the concentration that gives 50% inhibition) in assay [2] is greater than 10000 nM.

For `CC[C@H](C)[C@H](NC(=O)CNC(=O)[C@H](CCCNC(=N)N)NC(=O)[C@H](CO)NC(=O)[C@H](C)NC(=O)[C@H](Cc1ccc(O)cc1)NC(=O)[C@@H](N)Cc1c[nH]c2ccccc12)C(=O)N[C@@H](CCCNC(=N)N)C(=O)N1CCC[C@H]1C(=O)N[C@H](C(=O)NCC(=O)N[C@@H](CCCNC(=N)N)C(=O)N[C@@H](Cc1ccccc1)C(N)=O)C(C)C` [PrRP8-20] (H-WYASRGIRPVGRF-NH2), the EC50 – broadly, the concentration giving half of the maximal effect – was 2120 ± 390 nM in assay [3], 434 ± 96 nM in assay [4] and 2.3 ± 0.5 nM in assay [1].

With `CC[C@H](C)[C@H](NC(=O)CNC(=O)[C@H](CCCNC(=N)N)NC(=O)[C@H](CO)NC(=O)[C@H](C)NC(=O)[C@H](Cc1ccc(O)cc1)NC(=O)[C@H](Cc1c[nH]c2ccccc12)NC(=O)[C@H](C)NC(=O)[C@@H]1CCCN1C(=O)[C@H](CC(N)=O)NC(=O)[C@@H](NC(=O)[C@H](CC(=O)O)NC(=O)[C@@H]1CCCN1C(=O)[C@@H](N)[C@@H](C)O)[C@@H](C)CC)C(=O)N[C@@H](C)C(=O)N1CCC[C@H]1C(=O)N[C@H](C(=O)NCC(=O)N[C@@H](CCCNC(=N)N)C(=O)N[C@@H](Cc1ccccc1)C(N)=O)C(C)C` [A^15PrRP20] (H-TPDINPAWYASRGIAPVGRF-NH2), in assay [1], the EC50 was found to be 49 ± 12 nM. Also, the IC50 in assay [2] (SD) is 882 ± 376 nM.

The molecule `CC[C@H](C)[C@H](NC(=O)CNC(=O)[C@H](CCCNC(=N)N)NC(=O)[C@H](CO)NC(=O)[C@H](C)NC(=O)[C@H](Cc1ccc(O)cc1)NC(=O)[C@H](Cc1c[nH]c2ccccc12)NC(=O)[C@H](C)NC(=O)[C@@H]1CCCN1C(=O)[C@H](CC(N)=O)NC(=O)[C@@H](NC(=O)[C@H](CC(=O)O)NC(=O)[C@@H]1CCCN1C(=O)[C@@H](N)[C@@H](C)O)[C@@H](C)CC)C(=O)N[C@@H](CCCNC(=N)N)C(=O)N1CCC[C@H]1C(=O)N[C@H](C(=O)NCC(=O)N[C@@H](CCCNC(=N)N)C(=O)N[C@@H](C)C(N)=O)C(C)C` [A^20PrRP20] (H-TPDINPAWYASRGIRPVGRA-NH2) registered an EC50 in assay [1] of 20 ± 5 nM. For the same molecule, the IC50 in assay [2] (SD) is 870 ± 288 nM.

As to `CC[C@H](C)[C@H](N)C(=O)N[C@@H](CCCNC(=N)N)C(=O)N1CCC[C@H]1C(=O)N[C@H](C(=O)NCC(=O)N[C@@H](CCCNC(=N)N)C(=O)N[C@@H](Cc1ccccc1)C(N)=O)C(C)C` [PrRP14-20] (H-IRPVGRF-NH2), it took 14 ± 2 nM to reach a half-maximal effect in assay [1] (EC50).

Molecule `CC[C@H](C)[C@H](N)C(=O)N[C@@H](CC(N)=O)C(=O)N1CCC[C@H]1C(=O)N[C@@H](C)C(=O)N[C@@H](Cc1c[nH]c2ccccc12)C(=O)N[C@@H](Cc1ccc(O)cc1)C(=O)N[C@@H](C)C(=O)N[C@@H](CO)C(=O)N[C@@H](CCCNC(=N)N)C(=O)NCC(=O)N[C@H](C(=O)N[C@@H](CCCNC(=N)N)C(=O)N1CCC[C@H]1C(=O)N[C@H](C(=O)NCC(=O)N[C@@H](CCCNC(=N)N)C(=O)N[C@@H](Cc1ccccc1)C(N)=O)C(C)C)[C@@H](C)CC` [PrRP4-20] (H-INPAWYASRGIRPVGRF-NH2) registered an EC50 in assay [1] of 1 ± 0.2 nM.

Regarding TPDINPAWYASRGIRPVGRF-NH2, in assay [5], the IC50 stood at 4.1 nM.

With INPAWYASRGIRPVGRF-NH2 [PrRP4-20], the IC50 in assay [5] is 1.2 nM.

Molecule IRPVGRF-NH2 [PrRP14-20] gave an IC50 in assay [5] of 430 nM.

As to WYASRGIRPVGRF-NH2 [PrRP8-20], in assay [5], the IC50 turned out to be 7 nM.

As for {(3H)propionyl}-TPDINPAWYASRGIRPVGRF-NH2, the Kd (in general, the concentration at which binding is half-saturated) in assay [6] came to 0.58 nM.
